Measured values reported in ChEMBL document CHEMBL1126685, “Bronchodilator activity of xanthine derivatives substituted with functional groups at the 1- or 7-position” (J Med Chem, 1993).

Assays:
Cavia porcellus [1] = species on record: Cavia porcellus; experiment: Effective concentration required in vitro for heart stimulation (right atrium) in guinea pig; type: functional; settings: Cardiac atrium
Procedure, shortened: (§1)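 Isolated right atrium of male Hartley guinea pigs, 25 °C Krebs-Henseleit gassed 95% O2–5% CO2, 0.5 g tension; cumulative concentrations; beating rate via cardiometer triggered by isometric contraction. EC15 = concentration raising rate 15% above unstimulated; 3–5 experiments.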

Cavia porcellus [2] = experiment: Positive chronotropic effect, 15% increase in heart rate of male Hartley guinea pigs on intraduodenal administration (mean of 3-5 animals); type: functional
Procedure, shortened: (§2)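 Urethane-anesthetized (1.5 g/kg ip), ventilated male Hartley guinea pigs; compound suspended in 0.5% carboxymethylcellulose given intraduodenally 5 min before iv acetylcholine 40 μg/kg (jugular, every 15 min, after three stable responses); Konzett–Rossler overflow bronchospasm and carotid-pulse heart rate followed 110 min.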

Adenosine receptor A1 [3] = target: T1, Adenosine receptor A1 (Cavia porcellus, UniProt P47745); experiment: Binding affinity against adenosine A1 receptor of cerebral cortex using [3H]CPX as a radioligand; type: tissue-based
T1 sequence (P47745 whole entry): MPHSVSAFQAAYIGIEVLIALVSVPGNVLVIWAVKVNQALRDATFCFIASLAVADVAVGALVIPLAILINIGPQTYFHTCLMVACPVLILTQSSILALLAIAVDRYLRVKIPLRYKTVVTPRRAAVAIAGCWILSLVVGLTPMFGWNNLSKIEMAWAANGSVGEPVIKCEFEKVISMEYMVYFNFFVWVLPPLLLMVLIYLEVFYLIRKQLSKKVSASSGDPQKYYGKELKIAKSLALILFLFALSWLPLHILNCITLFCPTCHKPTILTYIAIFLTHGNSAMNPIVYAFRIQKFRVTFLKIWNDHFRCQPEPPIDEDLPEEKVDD

[4] = Bronchoselectivity expressed as ratio of stimulatory activity in the right atrium (EC15) to relaxant activity in the tracheal muscle (EC50); type: functional, Cardiac atrium
[5] = Bronchoselectivity, ratio of positive chronotropic action (ED15) to bronchodilator action (ED50); type: functional
[6] = target: cyclic AMP phosphodiesterase (guinea pig); experiment: Inhibition of cyclic AMP-phosphodiesterase ( PDE) in the supernatant of tracheal muscle homogenate
Cavia porcellus [7] = species on record: Cavia porcellus; experiment: Effective concentration required in vitro for tracheal muscle (from male Hartley guinea pigs) relaxation; type: functional; settings: Trachea
Procedure, shortened: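 Tracheal ring chains from male Hartley guinea pigs (300–500 g), 37 °C Krebs-Henseleit pH 7.4, 95% O2–5% CO2, 0.5 g tension, spontaneous tone; cumulative compound addition, isotonic recording.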

[8] = target: Adenosine A2 receptor (guinea pig); experiment: Binding affinity against adenosine A2 receptor of striatal membrane using [3H]CGS-21680 as a radioligand
Cavia porcellus [9] = experiment: Bronchodilatory effect, 50% inhibition of spasmogen-induced response in male Hartley guinea pigs on intraduodenal administration; type: functional; procedure, shortened: as §2
Adenosine receptor A1 [10] = target: T1, Adenosine receptor A1; experiment: Binding affinity against Adenosine A1 receptor of cerebral cortex using [3H]-CPX; type: tissue-based
Cavia porcellus [11] = species on record: Cavia porcellus; experiment: In vitro guinea pig heart stimulation (right atrium); type: functional; settings: Cardiac atrium; procedure, shortened: as §1
[12] = Bronchoselectivity expressed as ratio of positive chronotropic action (ED15) to bronchodilator action (ED50)

CCCn1c(=O)[nH]c(=O)c2nc[nH]c21 [ENPROFYLLINE]
EC15 (Cavia porcellus [1]): 18.3 µM | ED15 (Cavia porcellus [2]): 95.1 mg/kg

CCCn1c(=O)n(CCCOC)c(=O)c2[nH]cnc21
Ki (Adenosine receptor A1 [3]): 12.4 µM | Selectivity [4]: 10.8 | Selectivity [5]: 14.9 | EC15 (Cavia porcellus [1]): 31.3 µM | Ki [6]: 48.7 µM | EC50 (Cavia porcellus [7]): 2.9 µM | Ki [8]: 15.7 µM | ED15 (Cavia porcellus [2]): 10.7 mg/kg | ED50 (Cavia porcellus [9]): 0.72 mg/kg

CCCn1c(=O)n(C)c(=O)c2[nH]cnc21
Selectivity [4]: 2.1 | Selectivity [5]: 1.3 | EC15 (Cavia porcellus [1]): 3.3 µM | EC50 (Cavia porcellus [7]): 1.6 µM | Ki [8]: 8 µM | ED15 (Cavia porcellus [2]): 5.7 mg/kg | ED50 (Cavia porcellus [9]): 4.44 mg/kg

Cn1c(=O)c2nc[nH]c2n(C)c1=O.O [THEOPHYLLINE]
EC15 (Cavia porcellus [1]): 62 µM | ED15 (Cavia porcellus [2]): 20.2 mg/kg

CCCCn1c(=O)c2c(ncn2CC(C)=O)n(CCCC)c1=O [DENBUFYLLINE]
Ki (Adenosine receptor A1 [10]): 16.5 µM | EC15 (Cavia porcellus [11]): 6 µM | EC50 (Cavia porcellus [7]): 0.01 µM | ED15 (Cavia porcellus [2]): 90 mg/kg | ED50 (Cavia porcellus [9]): 5.9 mg/kg

CC(=O)CCCCn1c(=O)c2c(ncn2C)n(C)c1=O [PENTOXIFYLLINE]
Ki (Adenosine receptor A1 [3]): 180 µM | EC15 (Cavia porcellus [1]): 52.4 µM | EC50 (Cavia porcellus [7]): 28.3 µM | ED15 (Cavia porcellus [2]): 39.4 mg/kg | ED50 (Cavia porcellus [9]): 43 mg/kg

CCCn1cnc2c1c(=O)n(C)c(=O)n2CCC
Selectivity [4]: 20 | Selectivity [5]: > 3.6 | EC15 (Cavia porcellus [1]): > 100 µM | EC50 (Cavia porcellus [7]): 5 µM | Ki [8]: 43.8 µM | ED15 (Cavia porcellus [2]): > 100 mg/kg | ED50 (Cavia porcellus [9]): 27.5 mg/kg

CCCn1c(=O)n(CCOC)c(=O)c2[nH]cnc21
Ki (Adenosine receptor A1 [3]): 2.5 µM | Selectivity [4]: 9 | EC15 (Cavia porcellus [1]): 6.3 µM | Ki [6]: 8.2 µM | EC50 (Cavia porcellus [7]): 0.7 µM | Ki [8]: 21.6 µM

CCCn1c(=O)n(C)c(=O)c2c1ncn2CC#N
Ki (Adenosine receptor A1 [3]): 6.6 µM | Selectivity [4]: 2.8 | EC15 (Cavia porcellus [1]): > 100 µM | Ki [6]: 16.5 µM | EC50 (Cavia porcellus [7]): 35.3 µM | Ki [8]: 12.8 µM

CCCn1c(=O)n(CCOCC)c(=O)c2[nH]cnc21
Ki (Adenosine receptor A1 [3]): 1.9 µM | Selectivity [4]: 361 | Selectivity [5]: 11.8 | EC15 (Cavia porcellus [1]): 25.3 µM | Ki [6]: 22.3 µM | EC50 (Cavia porcellus [7]): 0.07 µM | Ki [8]: 12 µM | ED15 (Cavia porcellus [2]): 20 mg/kg | ED50 (Cavia porcellus [9]): 1.7 mg/kg

CCCn1c(=O)n(C)c(=O)c2c1ncn2CCOCC
Ki (Adenosine receptor A1 [3]): 24.3 µM | Selectivity [4]: 21.7 | Selectivity [5]: 2.1 | EC15 (Cavia porcellus [1]): > 100 µM | Ki [6]: 136 µM | EC50 (Cavia porcellus [7]): 4.6 µM | Ki [8]: 22.9 µM | ED15 (Cavia porcellus [2]): 25.2 mg/kg | ED50 (Cavia porcellus [9]): 12.1 mg/kg

CCCn1c(=O)n(C)c(=O)c2c1ncn2CCCO
Ki (Adenosine receptor A1 [3]): 112 µM | Selectivity [4]: 4.4 | EC15 (Cavia porcellus [1]): > 100 µM | Ki [6]: 26.2 µM | EC50 (Cavia porcellus [7]): 22.6 µM | Ki [8]: > 200 µM

CCCn1c(=O)n(C)c(=O)c2c1ncn2CCCN(C)C
Ki (Adenosine receptor A1 [3]): > 200 µM | Selectivity [4]: 1 | EC15 (Cavia porcellus [1]): > 100 µM | Ki [6]: > 200 µM | EC50 (Cavia porcellus [7]): > 100 µM | Ki [8]: > 200 µM

CCCn1c(=O)n(C)c(=O)c2c1ncn2CCN(C)C
Ki (Adenosine receptor A1 [3]): > 200 µM | Selectivity [4]: 1 | EC15 (Cavia porcellus [1]): > 100 µM | Ki [6]: 53 µM | EC50 (Cavia porcellus [7]): > 100 µM | Ki [8]: > 200 µM

CCCn1c(=O)n(CC(=O)O)c(=O)c2[nH]cnc21
Ki (Adenosine receptor A1 [3]): > 200 µM | Selectivity [4]: 2.4 | EC15 (Cavia porcellus [1]): > 100 µM | Ki [6]: > 200 µM | EC50 (Cavia porcellus [7]): 41 µM | Ki [8]: > 200 µM

CCCn1c(=O)c2nc[nH]c2n(CCC)c1=O
Ki (Adenosine receptor A1 [3]): 0.21 µM | EC15 (Cavia porcellus [1]): 20 µM | ED15 (Cavia porcellus [2]): 25.5 mg/kg | ED50 (Cavia porcellus [9]): 4.69 mg/kg

CCCn1c(=O)n(C)c(=O)c2c1ncn2CCC(C)=O
Ki (Adenosine receptor A1 [3]): 30 µM | Selectivity [4]: 8.2 | EC15 (Cavia porcellus [1]): > 100 µM | Ki [6]: 32.8 µM | EC50 (Cavia porcellus [7]): 12.2 µM | Ki [8]: > 200 µM

CCCn1c(=O)n(CCC#N)c(=O)c2[nH]cnc21
Ki (Adenosine receptor A1 [3]): 15.9 µM | Selectivity [4]: 2.5 | EC15 (Cavia porcellus [1]): 4.3 µM | Ki [6]: 40.8 µM | EC50 (Cavia porcellus [7]): 1.7 µM | Ki [8]: 162 µM

CCCn1c(=O)n(CCCO)c(=O)c2[nH]cnc21
Ki (Adenosine receptor A1 [3]): 12 µM | Selectivity [4]: 5.2 | EC15 (Cavia porcellus [1]): 26.4 µM | Ki [6]: 12.6 µM | EC50 (Cavia porcellus [7]): 5.1 µM | Ki [8]: 68.7 µM

CCCn1c(=O)n(CCCCC(C)=O)c(=O)c2[nH]cnc21
Ki (Adenosine receptor A1 [3]): 23.1 µM | Selectivity [4]: 62 | Selectivity [5]: 5.3 | EC15 (Cavia porcellus [1]): 3.6 µM | Ki [6]: 16.4 µM | EC50 (Cavia porcellus [7]): 0.06 µM | ED15 (Cavia porcellus [2]): 13.5 mg/kg | ED50 (Cavia porcellus [9]): 2.55 mg/kg

C=CCn1c(=O)c2[nH]cnc2n(CCC)c1=O
Ki (Adenosine receptor A1 [3]): 1.7 µM | Selectivity [4]: 3.4 | EC15 (Cavia porcellus [1]): 5.4 µM | Ki [6]: 27.3 µM | EC50 (Cavia porcellus [7]): 1.6 µM | Ki [8]: 11.8 µM

C=CCCn1c(=O)c2[nH]cnc2n(CCC)c1=O
Selectivity [12]: 6 | Ki (Adenosine receptor A1 [3]): 0.06 µM | Selectivity [4]: 22.5 | EC15 (Cavia porcellus [1]): 4.5 µM | Ki [6]: 14.6 µM | EC50 (Cavia porcellus [7]): 0.2 µM | Ki [8]: 3.2 µM | ED15 (Cavia porcellus [2]): 11 mg/kg | ED50 (Cavia porcellus [9]): 1.84 mg/kg

CCCn1c(=O)n(CCN(C)C)c(=O)c2[nH]cnc21
Ki (Adenosine receptor A1 [3]): 4.3 µM | Selectivity [4]: 37 | Selectivity [5]: > 17.7 | EC15 (Cavia porcellus [1]): > 100 µM | Ki [6]: 9 µM | EC50 (Cavia porcellus [7]): 2.7 µM | Ki [8]: > 200 µM | ED15 (Cavia porcellus [2]): > 100 mg/kg | ED50 (Cavia porcellus [9]): 5.65 mg/kg

CCCn1c(=O)n(C)c(=O)c2c1ncn2CCO
Ki (Adenosine receptor A1 [3]): 41.4 µM | Selectivity [4]: 3.1 | EC15 (Cavia porcellus [1]): > 100 µM | Ki [6]: 28.7 µM | EC50 (Cavia porcellus [7]): 31.8 µM | Ki [8]: > 200 µM

CCCn1c(=O)n(CCO)c(=O)c2[nH]cnc21
Ki (Adenosine receptor A1 [3]): 50 µM | Selectivity [4]: 3.9 | EC15 (Cavia porcellus [1]): 2 µM | Ki [6]: 14.1 µM | EC50 (Cavia porcellus [7]): 0.51 µM | Ki [8]: > 200 µM

CCCn1c(=O)n(C)c(=O)c2c1ncn2CC(C)=O
Ki (Adenosine receptor A1 [3]): 95.7 µM | Selectivity [4]: 19.7 | Selectivity [5]: 20.1 | EC15 (Cavia porcellus [1]): 37.5 µM | Ki [6]: 20.7 µM | EC50 (Cavia porcellus [7]): 1.9 µM | Ki [8]: > 200 µM | ED15 (Cavia porcellus [2]): 30 mg/kg | ED50 (Cavia porcellus [9]): 1.49 mg/kg
